The values that follow come from paper PMC6282443 (Journal of Enzyme Inhibition and Medicinal Chemistry, 2018).

In test [1] the test system is T790M/L858R double mutant over wild-type EGFR. The note with it: cited from earlier work.
Test [2] has as its system A549 cells. Nature of the test: cells. Format: cell-based, human. The note with it: read-out: Anti-proliferative activity IC50, A549.
The next test relates to HepG2 cells. Nature of the test: MTT anti-proliferative assay, HepG2. The note with it: read-out: Anti-proliferative activity IC50, HepG2. Format: cell-based, human. On the technique in general: Tetrazolium dyes change colour on reduction, which living cells bring about.
The next test has as its system H1975 cells. It is filed as cell-based, human. The note with it: for IC50: read-out: Anti-proliferative activity IC50, H1975, 72 h; for IC50 / inhibitory activity against H1975 cells (in words): H1975, MTT.
The subject of test [3] is A549 cells. The experiment in a line: Cell cycle distribution by flow cytometry. Format: cell-based, human. Background: A flow cytometer gives signals particle by particle.
Test [4] has as its system A549 cells. The experiment in a line: Acridine orange. It is filed as cell-based, human. Conditions: A549, AO single staining.
The test system of test [5] is A549 cells. The experiment in a line: Annexin V-FITC/PI apoptosis assay by flow cytometry. It is filed as cell-based, human. Conditions: A549, 2.5 μM, 48 h; untreated control 12.18%. The gist of the method:
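A549 cells seeded at 1 × 10^6 cells/well in RPMI 1640 and exposed to test compound for 48 h. Cells stained with Annexin V-FITC and propidium iodide for 30 min at 4 °C in the dark, then analysed by flow cytometry to give quadrant populations.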

The test system of a further test is MCF-7 cells. The experiment in a line: MTT anti-proliferative assay, MCF-7. It is filed as cell-based, human. The note with it: read-out: Anti-proliferative activity IC50, MCF-7.

Entries after “also recorded” stand apart in the source; their conditions may differ. Like-named read-outs stand apart in the source and are kept apart here.

Turning to `C=CC(=O)Nc1cc(Nc2nccc(-c3cn(C)c4ccccc34)n2)c(OC)cc1N(C)CCN(C)C` [AZD9291], the “selectivity for the T790M/L858R double mutant over wild-type EGFR” value in test [1] is reported as 200 fold.
For `O=C(N/N=C/c1cnc(N2CCCC2)nc1)Nc1cc2c(Nc3ccc(F)c(Cl)c3)ncnc2cc1O[C@H]1CCOC1` [Compound 14, (S,E)-N-(4-((3-chloro-4-fluorophenyl)amino)-7-((tetrahydrofuran-3-yl)oxy)quinazolin-6-yl)-2-((2-(pyrrolidin-1-yl)pyrimidin-5-yl)methylene)hydrazine-1-carboxamide], the half-inhibitory concentration (IC50) in the test on A549 cells [2] (Homo sapiens, A549, 72 h) was 5.9 ± 0.25 µM; with HepG2 cells (Homo sapiens, HepG2, 72 h), 4.63 ± 0.36 µM; in the test on MCF-7 cells (Homo sapiens, MCF7, 72 h), 2.37 ± 0.34 µM. The “selectivity for H1975 cells (in words)” value in the test on H1975 cells (versus HepG2, A549, MCF-7) is recorded as “slight selectivity”. The “cell cycle arrest phase (in words)” value in the test on A549 cells [3] (A549) is reported as “S phase arrest; also recorded: arrested the cell cycle at the S phase”. Further, the “proportion of cells in S phase” value in the test on A549 cells [3] (A549, 2.5 μM) came to 50.68%. Further, the “proportion of cells in G0/G1 phase” value in the test with A549 cells [3] (A549, 2.5 μM, control 26.57%) is on record as 23.62%. For the same compound, in the test on A549 cells [3] (A549, 2.5 μM, control 29.4%), the “proportion of cells in G2/M phase” value is 25.7%. Also, the “G0/G1 (%)” value with A549 cells [3] (A549, 25 μM, 48 h, DMSO 26.57) is 23.62%. Further, the “G2/M (%)” value in the test on A549 cells [3] (A549, 25 μM, 48 h, DMSO 29.40) turned out to be 25.70%. Moreover, the “S (%)” value in the test on A549 cells [3] (A549, 25 μM, 48 h, DMSO 44.03) is 50.68%. In the test on A549 cells [4], the “induction of A549 cell apoptosis by AO staining (in words)” value was “can induce A549 cell apoptosis”. Further, in the test with A549 cells [5], the “apoptotic cells (early + late)” value amounted to 34.9%.
As to “(E)-N-(4-((3-chloro-4-fluoropheny)amino)-7-methoxyquinazolin-6-yl)-2-(4-(3-(dimethylamino)propoxy)benzyl idene)hydrazine-1-carboxamide [Compound 43]”, the IC50 in the test on A549 cells [2] (A549, MTT, 72 h) is 43.1 ± 3.34 µM; with HepG2 cells (HepG2, MTT, 72 h), greater than 100 µM; in the test on H1975 cells it was greater than 100 µM; in the test on MCF-7 cells (MCF-7, MTT, 72 h), greater than 100 µM.
With “(E)-N-(4-((3-chloro-4-fluoropheny)amino)-7-methoxyquinazolin-6-yl)-2-(4-(3-(pyrrolidin-1-yl)propoxy)benzyli dene)hydrazine-1-carboxamide [Compound 45]”, the IC50 with A549 cells [2] (A549, MTT, 72 h) was 23.2 ± 1.47 µM; in the test on HepG2 cells (HepG2, MTT, 72 h) it was 24.5 ± 1.27 µM; in the test with H1975 cells it was 38.2 ± 1.23 µM; in the test on MCF-7 cells (MCF-7, MTT, 72 h), 16.9 ± 1.34 µM.
For “(S,E)-N-(4-((3-chloro-4-fluoropheny)amino)-7-((tetrahydrofuran-3-yl)oxy)quinazolin-6-yl)-2-(4-(2-(4-methylpi perazin-1-yl)ethoxy)benzylidene)hydrazine-1-carboxamide [Compound 42]”, the 50% inhibitory concentration (IC50) in the test on A549 cells [2] (A549, MTT, 72 h) was determined as 2.52 ± 0.54 µM; with HepG2 cells (HepG2, MTT, 72 h), 13.4 ± 0.54 µM; with H1975 cells it was 11.2 ± 1.34 µM; in the test with MCF-7 cells (MCF-7, MTT, 72 h), 10.8 ± 0.68 µM. Moreover, the “inhibitory activity against H1975 cells (in words)” value in the test on H1975 cells is given as “moderate inhibitory activity”.
In the same order, the values of “(S,E)-N-(4-((3-chloro-4-fluoropheny)amino)-7-((tetrahydrofuran-3-yl)oxy)quinazolin-6-yl)-2-(4-(2-(diethylamin o)ethoxy)benzylidene)hydrazine-1-carboxamide [Compound 38]” are 3.01 ± 0.54 µM, 1.91 ± 0.34 µM, greater than 100 µM, 1.99 ± 0.68 µM and “poorer cellular activity”.
For “(S,E)-N-(4-((3-chloro-4-fluorophenyl)amino)-7-((tetrahydrofuran-3-yl)oxy)quinazolin-6-yl)-2-(4-(3-(diethylamin o)propoxy)benzylidene)hydrazine-1-carboxamide [Compound 49]”, in that order: 9.48 ± 0.86 µM, 5.04 ± 0.64 µM, 32.8 ± 1.27 µM, 6.21 ± 0.68 µM and “poorer cellular activity”.

A word on the IC50: it is the midpoint of a concentration-inhibition curve.
